High-throughput results from PubChem BioAssay.
Cneo AK release = causes C. neoformans cell lysis; adenylate kinase release luminescence, 4 h; normalised: neutral wells 0, clomiphene wells 100; lysis activity, % at 15 µM; hit rate 0.2% among 360,000; AID 651654;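 active means mean lysis activity across replicates of at least 80%, whatever share of replicates individually reach that level; inactive means mean lysis activity below 80%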
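Assay system: log-phase C. neoformans yeast / Quantity: yeast cell density of 5 × 10^6 cells/mL / Medium: fresh YPD growth medium / Compound: single dose / Timing: static 4 h at 37 °C with compound, 1 h detection / Measured by: adenylate kinase release luminescence / Read-out: lysis from increased AK signal / Benchmarks: Clomiphene as positive lysis control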
Ecoli rRNA inh = selective bacterial rRNA inhibition in E. coli; E. coli WT GFP vs humanized-ribosome RFP mutants, fluorescence, 24 h; stronger effect = lower value; DMSO median 0, no signal -100; GFP signal change (wild-type ribosome), % (test concentration not listed); hit rate 1.6% among 350,000; AID 720706;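 active means significant combined selectivity score with lowered wild-type GFP, culture density cut under 30%, mutant RFP and density less affected; inactive means any of these conditions unmet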
PGC1a acetyl inh = lowers PGC1a acetylation signal in U2OS cells; AlphaScreen anti-acetyl-lysine; with virally co-expressed GCN5 acetyltransferase; inhibition, % at 15.6 µM; hit rate 0.17% among 350,000;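 active means every replicate shows inhibition of at least 40%; inconclusive means mean inhibition at least 40% but some replicate below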;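 further: 0% = neutral control wells and 100% = positive control wells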
Vif imaging = blocks HIV Vif function; hit rate 0.35% among 340,000; inhibition, % at 7.49 µM; HEK293T cells, Vif self-association by quenched fluorescence, imaging, 24 h; in the data active means inhibition above about 50%, passing the limit was not always enough; inconclusive means no clear call, values can overlap the other calls; inactive means below about 31%
PglD DTNB = PglD (C. jejuni) enzyme inhibition; purified PglD enzyme, DTNB colorimetric CoA detection; inhibition, % at 12.5 µM; hit rate 0.098% among 360,000; in the data active means inhibition above about 16%, passing the limit was not always enough; inconclusive means no clear call, values can overlap the other calls
FGF22 binding = shifts melting point of recombinant human FGF22 | Q9HCT0 | AID 651658 | hit rate 1.5% among 340,000 | activity (Tm shift, normalised), % at 9.99 µM | recombinant FGF22 thermal shift, SYPRO orange fluorescence; percent of sucrose octasulfate shift, DMSO zero;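 active means mean Tm shift, scaled 0 neutral to 100 positive control, at about 1.3% or above, every replicate too, limit read from the data; inconclusive means no clear call, values can overlap the other calls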
Target sequence (Q9HCT0 whole entry, looked up): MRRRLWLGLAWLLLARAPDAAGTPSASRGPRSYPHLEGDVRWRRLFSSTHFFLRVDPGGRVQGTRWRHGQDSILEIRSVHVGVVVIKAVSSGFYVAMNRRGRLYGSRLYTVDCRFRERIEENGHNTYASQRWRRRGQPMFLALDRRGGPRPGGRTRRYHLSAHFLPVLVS
AID977621 = wild-type E. coli growth inhibition versus H69 humanized strain – H69 mutant RFP, wild-type GFP, cherry-pick, dose response. 1,900 tested, under 10 active. shares compounds with Ecoli rRNA inh. fluorescence, 24 h. activity change, negative = inhibition at 50 µM;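 active means Wild-type ribosome reporter drop at least double the humanized mutant ribosome reporter drop, growth loss under a set limit; inconclusive means no clear call, values can overlap the other calls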;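 further: wild-type GFP and H69 mutant RFP strains grown together 50/50 in each well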
AID977628 = E. coli growth inhibition, wild-type GFP versus h24 humanized RFP strain, dose response, h24 mutant RFP vs wild-type GFP, cherry-pick; shares compounds with Ecoli rRNA inh; AID 977628; E. coli WT GFP strain growth, fluorescence, 24 h; activity change, negative = inhibition at 50 µM; 1,900 tested, under 10 active;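 active means compound lowering the normal-ribosome reporter at least twice as much as the humanized-ribosome reporter, growth loss under a set limit; inconclusive means no clear call, values can overlap the other calls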;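 further: wild-type GFP and h24 humanized RFP strains co-cultured 1 to 1 per well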
Starred values were filed as active, the others as inactive; u = inconclusive; x = no result shown. The list is not random: actives were taken first. Their share in the collection is about 2.9%.

SMILES	Cneo AK release	Ecoli rRNA inh	PGC1a acetyl inh	Vif imaging	PglD DTNB	FGF22 binding	AID977621	AID977628
O=C(COC(=O)CCSc1ccc(F)cc1)NCc1ccc(F)cc1	0	-17*	-6	-10	3	0	x	u
CCCn1c(C(C)Nc2nc(-c3ccc(C)cc3)cs2)nc2ccccc21 (stereo not given)	4	-16*	-6	-6	-1	0	-14	-1.6
C[C@H](CO)N1C[C@H](C)[C@H](CN(C)C(=O)CC2CC2)Oc2cc(C#CC(C)(C)O)ccc2S1(=O)=O	-1	3	3	x	2	0	x	x
CCn1c(SCC(N)=O)nc2cc(S(=O)(=O)N3CCOCC3)ccc21	x	5	x	5	x	0	x	x
CO[C@H]1CN(C)C(=O)c2ccc(NC(=O)c3ccno3)cc2OC[C@@H](C)NC[C@@H]1C	x	4	4	x	x	x	x	x
Cc1ccc2nc(-c3ccc(Cl)cc3)c(Cc3ccccc3C(F)(F)F)n2c1	-1	-16*	18	x	-5	0	-2.3	-2.8
COCCCN1C(=O)[C@@]2(Cc3ccccc31)c1ccccc1C(=O)N(Cc1ccccc1)[C@H]2c1ccc(CO)cc1	-6	x	-7	x	-2	0	x	x
OC(c1ccccc1)C1CN(Cc2ccccc2)CCC1(O)c1ccccc1 (stereo not given)	2	2	-9	16	4	0	x	x
Cc1ccc(C(=O)C2Oc3ccccc3C3CC(c4ccc(C)cc4)=NN23)cc1 (stereo not given)	1	-17*	-3	-1	-3	-1	4	0.038
O=C(NCCc1ccc2c(c1)OCCO2)c1cc(F)cc(F)c1	-2	x	-1	-6	3	x	x	x
FC(F)(F)CN1C[C@@H]2C(c3ccccc3)[C@H](C1)N2CC(F)(F)F (stereo not given in full)	x	2	x	x	x	x	x	x
Cc1cccc(C)c1-n1nnnc1C1(C)CCC(=O)N1Cc1cccs1 (stereo not given)	x	-21*	x	x	x	1	-26	x
COc1cccc(NC(=O)c2ccc(NCCCN3CCC(C)CC3)c([N+](=O)[O-])c2)c1	-1	-25*	x	-4	-3	0	-3.5	u
CN(C)CCCNC(=O)C[C@H]1C=C[C@@H](NS(=O)(=O)c2ccccc2)[C@H](CO)O1	44	1	-7	x	2	0	x	x
O=C(CSc1ccccc1)Nc1cccc(NC(=O)c2ccco2)c1	1	-21*	2	3	-2	1	u	x
CC(=O)N1CCN(c2nc(-c3cccs3)nc3ccccc23)CC1	x	-24*	x	1	x	0	-2.9	x
CN(Cc1ccc(Cl)s1)C(=O)CNC(=O)CNC(=O)c1ccc(Cl)cc1Cl	0	-27*	x	-6	x	0	x	-5.2
CCCNC(=O)N1[C@@H]2c3ccc(-c4ccccc4OC)c(=O)n3C[C@H]1[C@H](CO)[C@H]2C(=O)NCC	-2	-5	x	x	1	0	x	x
C[C@H](NC(=O)[C@H]1[C@H](CO)[C@H]2Cn3c(cccc3=O)[C@H]2N1CC1CCCCC1)c1ccccc1	x	-8	-3	x	x	x	x	x
O=C(CN(C1CCCCC1)S(=O)(=O)c1ccccc1)NCc1ccco1	0	x	-3	x	-2	x	x	x
Cc1ccc(S(=O)(=O)NN2C(=O)/C(=C\c3ccc(Cl)cc3)SC2=S)cc1	-2	4	x	14	-7	0	x	x
CCN1CCN(Cc2ccc(NC(=O)c3ccc(C)c(NC(=O)c4nccn4C)c3)cc2C(F)(F)F)CC1	0	-7	-2	-5	3	0	x	x
